# Active and inactive are the calls of the source. The calls are words filed in the database; no cut-off is given here.
# Legend:
# Mucor circinelloides [1] = assay: Antimicrobial activity against Mucor circinelloides isolate 4030 after 24 hrs in RMPI 1640 medium by broth microdilution method; assay type: functional, organism-based
# How it was run: (§1)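 Colistin was serially diluted from 64 to 0.06 μg/ml in RPMI 1640 with glucamine and without bicarbonate. Fresh spores from 48–72 h YAG plates were added at 0.5 × 10^4 to 4 × 10^4 cells/ml. Plates were incubated 24 h at 37°C. MIC was read visually as the lowest concentration giving 100% growth inhibition.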
# Mucor circinelloides [2] = assay: Antimicrobial activity against Mucor circinelloides isolate 4818 after 24 hrs in RMPI 1640 medium by broth microdilution method; assay type: functional, organism-based; how it was run: as §1
# Mucor circinelloides [3] = assay: Antimicrobial activity against Mucor circinelloides isolate 5904 after 24 hrs in RMPI 1640 medium by broth microdilution method; assay type: functional, organism-based; how it was run: as §1
# Rhizopus arrhizus [4] = assay: Antimicrobial activity against Rhizopus oryzae isolate 4549 after 24 hrs in RMPI 1640 medium by broth microdilution method; assay type: functional, organism-based; how it was run: as §1
# Rhizopus arrhizus [5] = assay: Antimicrobial activity against Rhizopus oryzae isolate 3140 after 24 hrs in RMPI 1640 medium by broth microdilution method; assay type: functional, organism-based; how it was run: as §1
# Rhizopus arrhizus [6] = assay: Antimicrobial activity against Rhizopus oryzae isolate 4153 after 24 hrs in RMPI 1640 medium by broth microdilution method; assay type: functional, organism-based; how it was run: as §1
# Rhizopus [7] = assay: Antimicrobial activity against Rhizopus sp. isolate 4523 after 24 hrs in RMPI 1640 medium by broth microdilution method; assay type: functional, organism-based
# How it was run: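 Broth microdilution in RPMI 1640 with […], without bicarbonate. Colistin was serially diluted 64 to 0.06 μg/ml. Spores came from YAG plates grown 48–72 h at 37°C, were filtered and counted, and were inoculated at 0.5 × 10^4 to 4 × 10^4 cells/ml. Plates were incubated 24 h at 37°C. MIC was read visually as the lowest concentration giving 100% growth inhibition.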
# Rhizopus homothallicus [8] = assay: Antimicrobial activity against Rhizopus homothallicus isolate 5790 after 24 hrs in RMPI 1640 medium by broth microdilution method; assay type: functional; how it was run: as §1
# Rhizopus arrhizus [9] = assay: Antimicrobial activity against Rhizopus oryzae isolate 5799 after 24 hrs in RMPI 1640 medium by broth microdilution method; assay type: functional, organism-based; how it was run: as §1
# Rhizopus arrhizus [10] = assay: Antimicrobial activity against Rhizopus oryzae isolate 5496 after 24 hrs in RMPI 1640 medium by broth microdilution method; assay type: functional, organism-based; how it was run: as §1
# Rhizopus [11] = assay: Antimicrobial activity against […] isolate 6254 after 24 hrs in RMPI 1640 medium by broth microdilution method; assay type: functional, organism-based; how it was run: as §1
# Mucor circinelloides [12] = assay: Antimicrobial activity against Mucor circinelloides isolate 4818 after 24 hrs in yeast nitrogen base complete medium by broth microdilution method; assay type: functional, organism-based
# How it was run: (§2)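 Broth microdilution in YNB complete medium with colistin at 128 to 0.12 μg/ml. Freshly collected spores were inoculated at 0.5 × 10^4 to 4 × 10^4 cells/ml and incubated 24 h at 37°C. MIC was read visually as the lowest concentration with complete (100%) growth inhibition.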
# Mucor circinelloides [13] = assay: Antimicrobial activity against Mucor circinelloides isolate 5904 after 24 hrs in yeast nitrogen base complete medium by broth microdilution method; assay type: functional, organism-based; how it was run: as §2
# Rhizopus arrhizus [14] = assay: Antimicrobial activity against Rhizopus oryzae isolate 4549 after 24 hrs in yeast nitrogen base complete medium by broth microdilution method; assay type: functional, organism-based; how it was run: as §2
# Rhizopus arrhizus [15] = assay: Antimicrobial activity against Rhizopus oryzae isolate 4153 after 24 hrs in yeast nitrogen base complete medium by broth microdilution method; assay type: functional, organism-based; how it was run: as §2
# Rhizopus homothallicus [16] = assay: Antimicrobial activity against Rhizopus homothallicus isolate 5790 after 24 hrs in yeast nitrogen base complete medium by broth microdilution method; assay type: functional; how it was run: as §2
# Rhizopus microsporus = assay: Antimicrobial activity against Rhizopus microsporus isolate 6164 after 24 hrs in yeast nitrogen base complete medium by broth microdilution method; assay type: functional; how it was run: as §2
# Rhizopus arrhizus [17] = assay: Antimicrobial activity against Rhizopus oryzae isolate 6093 after 24 hrs in yeast nitrogen base complete medium by broth microdilution method; assay type: functional, organism-based
# How it was run: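 Microdilution was done in yeast nitrogen base complete medium, with colistin serially diluted 128 to 0.12 μg/ml. Spores were harvested from YAG plates (48–72 h, 37°C), washed, filtered and counted, then added at 0.5 × 10^4 to 4 × 10^4 cells/ml. After 24 h at 37°C, MIC was taken visually as the lowest concentration with complete growth inhibition.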
# Rhizopus arrhizus [18] = assay: Fungicidal activity against Rhizopus oryzae 5799 after 6 hrs by DiBAC staining; assay type: functional, organism-based
# How it was run: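 Spores were grown to mycelia in RPMI 1640 plus 0.15% Junlon, shaken 18 h at 37°C. Mycelia were pelleted and exposed 6 h at 37°C with shaking to colistin (two levels), amphotericin B 2 μg/ml, or drug-free medium. They were washed in MOPS pH 7, stained with DiBAC 2 μg/ml for 1 h in the dark at ambient temperature, and imaged by fluorescence microscopy with an FITC filter.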
# Rhizopus arrhizus [19] = assay: Antimicrobial activity against Rhizopus oryzae assessed as reduction in hyphal viability at 8 ug/ml up to 6 hrs by XTT assay; assay type: functional, organism-based
# How it was run: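 R. oryzae mycelia were shaken at 37°C in RPMI 1640 with colistin, amphotericin B or both; drug-free RPMI served as control. At 0, 2, 6 and 24 h, pellets received XTT (1 mg) plus menadione (0.17 mg) in 1 ml PBS for 1 h at 37°C, then OD405 was read. Viability is drug OD405 divided by control OD405; at least three experiments.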
# Rhizopus arrhizus [20] = assay: Antimicrobial activity against Rhizopus oryzae assessed as plasma membrane disruption-related ATP release at 8 ug/ml after 30 mins by Cell Titer-Glo luminescent assay; assay type: functional, organism-based
# How it was run: (§3)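 Spores at 10^7 cells/ml in RPMI 1640 were germinated about 6 h at 37°C. Germlings were resuspended in RPMI with colistin at 8 or 32 μg/ml, or drug-free, and shaken at 37°C. Supernatants taken at 5, 30, 60 and 90 min were assayed for released ATP by CellTiter-Glo luminescence.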
# Rhizopus arrhizus [21] = assay: Antimicrobial activity against Rhizopus oryzae assessed as plasma membrane disruption-related ATP release at 32 ug/ml after 30 mins by Cell Titer-Glo luminescent assay; assay type: functional, organism-based; how it was run: as §3
# Rhizopus arrhizus [22] = assay: Antimicrobial activity against Rhizopus oryzae assessed as cytoplasmic vacuolar swelling and bleb formation at 32 ug/ml by transmission electron microscopy; assay type: functional, organism-based
# Rhizopus arrhizus [23] = assay: Antimicrobial activity against Rhizopus oryzae assessed as vacuolar and plasma membrane damage at 32 ug/ml by FM4-64 staining; assay type: functional, organism-based
# How it was run: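 Germlings at 5 × 10^6/ml were loaded with 5 μM FM4-64 in RPMI 1640 for 30 min at 30°C in the dark. After washing in PBS, they were exposed to colistin at the MIC and MFC, or drug-free RPMI, for 60 min at 37°C. Membranes were viewed by fluorescence microscopy with a rhodamine filter.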
sequence,measurement,setting,value
COLISTIN,MFC,Mucor circinelloides [1],64 mg/L
same,MIC,Mucor circinelloides [1],16 mg/L
same,MFC,Mucor circinelloides [2],32 mg/L
same,MIC,Mucor circinelloides [2],32 mg/L
same,MFC,Mucor circinelloides [3],64 mg/L
same,MIC,Mucor circinelloides [3],16 mg/L
same,MFC,Rhizopus arrhizus [4],64 mg/L
same,MIC,Rhizopus arrhizus [4],32 mg/L
same,MFC,Rhizopus arrhizus [5],32 mg/L
same,MIC,Rhizopus arrhizus [5],16 mg/L
same,MFC,Rhizopus arrhizus [6],64 mg/L
same,MIC,Rhizopus arrhizus [6],16 mg/L
same,MFC,Rhizopus [7],64 mg/L
same,MIC,Rhizopus [7],16 mg/L
same,MFC,Rhizopus homothallicus [8],64 mg/L
same,MIC,Rhizopus homothallicus [8],16 mg/L
same,MFC,Rhizopus arrhizus [9],32 mg/L
same,MIC,Rhizopus arrhizus [9],8 mg/L
same,MFC,Rhizopus arrhizus [10],32 mg/L
same,MIC,Rhizopus arrhizus [10],16 mg/L
same,MFC,Rhizopus [11],32 mg/L
same,MIC,Rhizopus [11],16 mg/L
same,MFC,Mucor circinelloides [12],> 128 mg/L
same,MIC,Mucor circinelloides [12],128 mg/L
same,MFC,Mucor circinelloides [13],> 128 mg/L
same,MIC,Mucor circinelloides [13],128 mg/L
same,MFC,Rhizopus arrhizus [14],> 128 mg/L
same,MIC,Rhizopus arrhizus [14],128 mg/L
same,MFC,Rhizopus arrhizus [15],> 128 mg/L
same,MIC,Rhizopus arrhizus [15],128 mg/L
same,MFC,Rhizopus homothallicus [16],> 128 mg/L
same,MIC,Rhizopus homothallicus [16],128 mg/L
same,MFC,Rhizopus microsporus,> 128 mg/L
same,MIC,Rhizopus microsporus,128 mg/L
same,MFC,Rhizopus arrhizus [17],> 128 mg/L
same,MIC,Rhizopus arrhizus [17],128 mg/L
same,Activity,Rhizopus arrhizus [18],Dose-dependent effect
same,inhibition,Rhizopus arrhizus [19],45%
same,Activity,Rhizopus arrhizus [20],Active
same,Activity,Rhizopus arrhizus [21],Active
same,Activity,Rhizopus arrhizus [22],Active
same,Activity,Rhizopus arrhizus [23],Active
